According to ChEMBL document CHEMBL3792365, “Dioxol and dihydrodioxin analogs of 2- and 3-phenylacetonitriles as potent anti-cancer agents with nanomolar activity against a variety of human cancer cells” (2016):

Columns and labels:
Format in all cases: functional
[1] = system: MDA-MB-231; assay: Growth inhibition of human MDA-MB-231 cells after 48 hrs by sulforhodamine B assay; details: MDA-MB-231, 48 h
How it was run: (§1)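 Five-dose testing against a 60-line human tumor cell panel. GI50 is the drug concentration giving a 50% reduction in net protein increase relative to untreated control cells.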

[2] = Growth inhibition of human HL-60(TB) cells at 10 uM after 48 hrs by sulforhodamine B assay; details: HL-60, 48 h, values are per cent of control
[3] = Growth inhibition of human LOXIMVI cells at 10 uM after 48 hrs by sulforhodamine B assay; details: LOX IMVI, values are per cent of control
[4] = Growth inhibition of human DU145 cells after 48 hrs by sulforhodamine B assay; details: DU-145, 48 h; how it was run: as §1
[5] = Growth inhibition of human HCT116 cells after 48 hrs by sulforhodamine B assay; details: HCT-116, 48 h; how it was run: as §1
[6] = system: NCI-H23; assay: Growth inhibition of human NCI-H23 cells at 10 uM after 48 hrs by sulforhodamine B assay; details: NCI-H23, 48 h, values are per cent of control
[7] = Growth inhibition of human UO31 cells at 10 uM after 48 hrs by sulforhodamine B assay; details: UO-31, 48 h, values are per cent of control
[8] = Growth inhibition of human OVCAR5 cells at 10 uM after 48 hrs by sulforhodamine B assay; details: OVCAR-5, 48 h, values are per cent of control
[9] = system: U-251; assay: Growth inhibition of human U251 cells at 10 uM after 48 hrs by sulforhodamine B assay; details: U-251, 48 h, values are per cent of control
[10] = system: MCF7; assay: Growth inhibition of human MCF7 cells at 10 uM after 48 hrs by sulforhodamine B assay; details: MCF7, 48 h, values are per cent of control
[11] = Growth inhibition of human MOLT4 cells at 10 uM after 48 hrs by sulforhodamine B assay; details: MOLT-4, 48 h, values are per cent of control
[12] = system: 786-0; assay: Growth inhibition of human 786-0 cells after 48 hrs by sulforhodamine B assay; details: 786-0, 48 h; how it was run: as §1
[13] = system: MCF7; assay: Growth inhibition of human MCF7 cells after 48 hrs by sulforhodamine B assay; details: MCF7, 48 h; how it was run: as §1
[14] = Growth inhibition of human Hs 578T cells at 10 uM after 48 hrs by sulforhodamine B assay; details: values are per cent of control
[15] = Growth inhibition of human HL-60(TB) cells after 48 hrs by sulforhodamine B assay; details: HL-60, 48 h
How it was run: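 Five-dose study across the 60-cell human tumour panel. GI50 is the drug concentration giving a 50% reduction in net protein increase relative to control cells.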

[16] = system: NCI-H522; assay: Growth inhibition of human NCI-H522 cells after 48 hrs by sulforhodamine B assay; details: NCI-H522, 48 h
How it was run: (§2)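 Five-dose concentration series run across a panel of 60 human tumour cell lines. GI50 is taken as the drug concentration giving a 50% reduction in net protein increase relative to untreated control cells.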

[17] = system: NCI-H23; assay: Growth inhibition of human NCI-H23 cells after 48 hrs by sulforhodamine B assay; details: NCI-H23, 48 h; how it was run: as §2
[18] = system: CCRF-CEM; assay: Growth inhibition of human CCRF-CEM cells at 10 uM after 48 hrs by sulforhodamine B assay; details: values are per cent of control
[19] = Growth inhibition of human SF268 cells after 48 hrs by sulforhodamine B assay; details: SF-268, 48 h; how it was run: as §2
[20] = Growth inhibition of human MOLT4 cells after 48 hrs by sulforhodamine B assay; details: MOLT-4, 48 h; how it was run: as §2
[21] = Growth inhibition of human OVCAR3 cells after 48 hrs by sulforhodamine B assay; details: OVCAR-3, 48 h; how it was run: as §2
[22] = Growth inhibition of human OVCAR4 cells after 48 hrs by sulforhodamine B assay; details: OVCAR-4, 48 h; how it was run: as §2
[23] = Growth inhibition of human UACC257 cells at 10 uM after 48 hrs by sulforhodamine B assay; details: UACC-257, 48 h, values are per cent of control
[24] = system: CCRF-CEM; assay: Growth inhibition of human CCRF-CEM cells after 48 hrs by sulforhodamine B assay; how it was run: as §1
[25] = Growth inhibition of human HOP92 cells at 10 uM after 48 hrs by sulforhodamine B assay; details: HOP-92, 48 h, values are per cent of control
[26] = Growth inhibition of human SF295 cells after 48 hrs by sulforhodamine B assay; details: SF-295, 48 h; how it was run: as §2
[27] = Growth inhibition of human HCT15 cells after 48 hrs by sulforhodamine B assay; details: HCT-15, 48 h; how it was run: as §1
[28] = Growth inhibition of human PC3 cells after 48 hrs by sulforhodamine B assay; details: PC-3, 48 h; how it was run: as §2
[29] = Growth inhibition of human HOP92 cells after 48 hrs by sulforhodamine B assay; details: HOP-92, 48 h; how it was run: as §1
[30] = Growth inhibition of human PC3 cells at 10 uM after 48 hrs by sulforhodamine B assay; details: PC-3, 48 h, values are per cent of control
[31] = system: MDA-MB-468; assay: Growth inhibition of human MDA-MB-468 cells after 48 hrs by sulforhodamine B assay; details: MDA-MB-468, 48 h; how it was run: as §1
[32] = Growth inhibition of human UO31 cells after 48 hrs by sulforhodamine B assay; details: UO-31, 48 h
How it was run: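 Five-dose testing across the 60-line human tumour cell panel. GI50 is the drug concentration that gives a 50% reduction in net protein increase relative to control cells.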

[33] = system: KM12; assay: Growth inhibition of human KM12 cells after 48 hrs by sulforhodamine B assay; details: KM12, 48 h; how it was run: as §1
[34] = Growth inhibition of human IGROV1 cells after 48 hrs by sulforhodamine B assay; details: IGROV-1, 48 h; how it was run: as §1
[35] = Growth inhibition of human HCC2998 cells after 48 hrs by sulforhodamine B assay; details: HCC 2998, 48 h; how it was run: as §1
[36] = Growth inhibition of human RPMI8226 cells at 10 uM after 48 hrs by sulforhodamine B assay; details: RPMI-8226, 48 h, values are per cent of control
[37] = system: A498; assay: Growth inhibition of human A498 cells at 10 uM after 48 hrs by sulforhodamine B assay; details: A498, 48 h, values are per cent of control
[38] = system: Malme-3M; assay: Growth inhibition of human MALME-3M cells at 10 uM after 48 hrs by sulforhodamine B assay; details: values are per cent of control
[39] = Growth inhibition of human OVCAR8 cells at 10 uM after 48 hrs by sulforhodamine B assay; details: OVCAR-8, 48 h, values are per cent of control
[40] = system: U-251; assay: Growth inhibition of human U251 cells after 48 hrs by sulforhodamine B assay; details: U-251, 48 h; how it was run: as §2
[41] = Growth inhibition of human SF295 cells at 10 uM after 48 hrs by sulforhodamine B assay; details: SF-295, 48 h, values are per cent of control
[42] = Growth inhibition of human HOP62 cells after 48 hrs by sulforhodamine B assay; details: HOP-62, 48 h; how it was run: as §1
[43] = Growth inhibition of human OVCAR3 cells at 10 uM after 48 hrs by sulforhodamine B assay; details: OVCAR-3, 48 h, values are per cent of control

COc1ccc(/C(C#N)=C/c2ccc3c(c2)OCCO3)cc1
GI50 [1]: 69.3 µM | growth, % of control at 10 µM [2]: 38% | growth, % of control at 10 µM [3]: 56.7% | GI50 [4]: > 100 µM | GI50 [5]: 6.33 µM | growth, % of control at 10 µM [6]: 78.3% | growth, % of control at 10 µM [7]: 73.2% | growth, % of control at 10 µM [8]: 88% | growth, % of control at 10 µM [9]: 36.3% | growth, % of control at 10 µM [10]: 24.4% | growth, % of control at 10 µM [11]: 32.2% | GI50 [12]: 35.8 µM | GI50 [13]: 3.01 µM | growth, % of control at 10 µM [14]: 79.6% | GI50 [15]: > 100 µM | GI50 [16]: > 100 µM | GI50 [17]: > 100 µM | growth, % of control at 10 µM [18]: 58.7% | GI50 [19]: > 100 µM | GI50 [20]: > 100 µM | GI50 [21]: 37.1 µM | GI50 [22]: 24.9 µM | growth, % of control at 10 µM [23]: 76.7% | GI50 [24]: > 100 µM | growth, % of control at 10 µM [25]: 89% | GI50 [26]: 10.6 µM | GI50 [27]: 2.1 µM | GI50 [28]: > 100 µM | GI50 [29]: > 100 µM | growth, % of control at 10 µM [30]: 70.9% | GI50 [31]: 4.29 µM | GI50 [32]: > 100 µM | GI50 [33]: 4.26 µM | GI50 [34]: > 100 µM | GI50 [35]: 7.78 µM | growth, % of control at 10 µM [36]: 80.8% | growth, % of control at 10 µM [37]: 70.9% | growth, % of control at 10 µM [38]: 64.6% | growth, % of control at 10 µM [39]: 77.1% | GI50 [40]: > 100 µM | growth, % of control at 10 µM [41]: 66.7% | GI50 [42]: > 100 µM

N#C/C(=C\c1cc2ccccc2s1)c1ccc2c(c1)OCO2
GI50 [1]: 0.18 µM | growth, % of control at 10 µM [2]: 0.5% | growth, % of control at 10 µM [43]: -29.5% | growth, % of control at 10 µM [3]: 19.9% | GI50 [4]: 0.21 µM | GI50 [5]: 0.04 µM | growth, % of control at 10 µM [6]: 31.1% | growth, % of control at 10 µM [7]: 34.9% | growth, % of control at 10 µM [8]: 50.4% | growth, % of control at 10 µM [9]: 18.4% | growth, % of control at 10 µM [10]: 16.3% | growth, % of control at 10 µM [11]: 17.4% | GI50 [12]: 0.88 µM | GI50 [13]: 0.09 µM | growth, % of control at 10 µM [14]: -5.4% | GI50 [15]: 0.03 µM | GI50 [16]: 0.02 µM | GI50 [17]: 0.32 µM | growth, % of control at 10 µM [18]: 16.8% | GI50 [19]: 1.64 µM | GI50 [20]: 0.07 µM | GI50 [21]: 0.04 µM | GI50 [22]: 1.27 µM | growth, % of control at 10 µM [23]: 72.8% | GI50 [24]: 0.05 µM | growth, % of control at 10 µM [25]: 60.8% | GI50 [26]: 0.04 µM | GI50 [27]: 0.04 µM | GI50 [28]: 0.06 µM | GI50 [29]: 17 µM | growth, % of control at 10 µM [30]: 25.8% | GI50 [31]: 0.38 µM | GI50 [32]: 0.08 µM | GI50 [33]: 0.05 µM | GI50 [34]: 0.09 µM | GI50 [35]: 0.27 µM | growth, % of control at 10 µM [36]: 9.3% | growth, % of control at 10 µM [37]: -7.5% | growth, % of control at 10 µM [38]: 55.1% | growth, % of control at 10 µM [39]: 14% | GI50 [40]: 0.06 µM | growth, % of control at 10 µM [41]: 2.9% | GI50 [42]: 0.07 µM

COc1ccc(/C(C#N)=C/c2ccc3c(c2)OCCO3)cc1OC
GI50 [1]: 4.69 µM | growth, % of control at 10 µM [2]: -15.7% | growth, % of control at 10 µM [3]: 44.9% | GI50 [4]: 4.69 µM | GI50 [5]: 2.71 µM | growth, % of control at 10 µM [6]: 46.8% | growth, % of control at 10 µM [7]: 41.8% | growth, % of control at 10 µM [8]: 73.5% | growth, % of control at 10 µM [9]: 19.9% | growth, % of control at 10 µM [10]: 20.1% | growth, % of control at 10 µM [11]: 19.6% | GI50 [12]: 3.88 µM | GI50 [13]: 0.86 µM | growth, % of control at 10 µM [14]: 16.3% | GI50 [15]: 2.07 µM | GI50 [16]: 2.8 µM | GI50 [17]: 6.61 µM | growth, % of control at 10 µM [18]: 6.4% | GI50 [19]: 5.38 µM | GI50 [20]: 8.85 µM | GI50 [21]: 2.16 µM | GI50 [22]: 11.2 µM | growth, % of control at 10 µM [23]: 66.7% | GI50 [24]: 3.76 µM | growth, % of control at 10 µM [25]: 39.3% | GI50 [26]: 2.49 µM | GI50 [27]: 0.73 µM | GI50 [28]: 4.57 µM | GI50 [29]: 9.64 µM | growth, % of control at 10 µM [30]: 21.3% | GI50 [31]: 1.11 µM | GI50 [32]: 5.01 µM | GI50 [33]: 1.59 µM | GI50 [34]: 9.4 µM | GI50 [35]: 8.85 µM | growth, % of control at 10 µM [36]: 57.1% | growth, % of control at 10 µM [37]: -4.1% | growth, % of control at 10 µM [38]: 51.8% | growth, % of control at 10 µM [39]: 30.1% | GI50 [40]: 3.97 µM | growth, % of control at 10 µM [41]: -14% | GI50 [42]: 2.98 µM
